Measured values reported in ChEMBL document CHEMBL1765024, “Fluorescent cyclin-dependent kinase inhibitors block the proliferation of human breast cancer cells” (Bioorg Med Chem, 2011).
pIC50: −log10 of the molar value. Calls of active or inactive are those of the source. The rule behind the calls is not given here.

Columns and labels:
MDA-MB-231 [1] = assay: Induction of apoptosis in human MDA-MB-231 cells assessed as decrease in Bcl2 protein level at 40 uM after 48 hrs by Western blotting; assay type: functional, cell-based
Summary of the method: (§1)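 Cells treated with vehicle or compound, then lysed in NP-40/Triton X-100 buffer with protease and phosphatase inhibitors. Lysate protein measured by BCA, and equal protein run on 10% SDS–PAGE and transferred to PVDF. Blocked overnight in 5% milk/TBST, primary antibody 2 h, HRP secondary 1 h, ECL detection.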

MDA-MB-231 [2] = assay: Induction of apoptosis in human MDA-MB-231 cells assessed as increase in Bax protein level at 40 uM after 48 hrs by Western blotting; assay type: functional, cell-based; summary of the method: as §1
MDA-MB-231 [3] = assay: Induction of apoptosis in human MDA-MB-231 cells assessed as decrease in caspase 3 protein level at 40 uM after 48 hrs by Western blotting; assay type: functional, cell-based; summary of the method: as §1
MDA-MB-231 [4] = assay: Induction of apoptosis in human MDA-MB-231 cells assessed as decrease in caspase 7 protein level at 40 uM after 48 hrs by Western blotting; assay type: functional, cell-based; summary of the method: as §1
MCF7 [5] = assay: Induction of apoptosis in human MCF7 cells assessed as viable cells at 10 uM after 24 hrs using annexinV-propidium iodide staining by flow cytometry (reference value: 70.32%); assay type: functional; conditions: MCF7, 24 h, read-out: Activity
MCF7 [6] = assay: Induction of apoptosis in human MCF7 cells assessed as early apoptotic cells at 10 uM after 24 hrs using annexinV-propidium iodide staining by flow cytometry (reference value: 4.24%); assay type: functional
MCF7 [7] = assay: Induction of apoptosis in human MCF7 cells assessed as late apoptotic cells at 10 uM after 24 hrs using annexinV-propidium iodide staining by flow cytometry (reference value: 13.35%); assay type: functional
MCF7 [8] = assay: Induction of apoptosis in human MCF7 cells assessed as necrotic cells at 10 uM after 24 hrs using annexinV-propidium iodide staining by flow cytometry (reference value: 12.09%); assay type: functional
MDA-MB-231 [9] = assay: Antiproliferative activity against estrogen receptor-deficient human MDA-MB-231 cells after 48 hrs by WST-1 assay; assay type: functional, cell-based; conditions: MDA-MB-231, 48 h
Summary of the method: (§2)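 Cells seeded at 3000/well in DMEM with 10% FBS and left 24 h. Compounds in DMSO were serially diluted in medium (1–100 µM) and added in triplicate. WST-1 was read 48 h after addition: 2–3 h incubation, absorbance at 450 nm with 630 nm reference. IC50 interpolated from log concentration versus fraction surviving; mean (SEM) of triplicate experiments.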

[10] = molecular target: CDK9/cyclin T1 (Homo sapiens) (UniProt O60563+P50750); assay: Inhibition of at human CDK9/cyclin T1 at 0.1 uM after 40 mins relative to control; assay type: protein-complex assay
Summary of the method: (§3)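 Radiometric screen at 100 nM compound against purified human CDK/cyclin (5–10 mU). Incubation 40 min at room temperature, stopped with phosphoric acid. Read by filtermat scintillation. Activity expressed as % of control, N = 2.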

[11] = molecular target: Cyclin-dependent kinase 7/ cyclin H (Homo sapiens) (UniProt P51946+P50613); assay: Inhibition of human CDK7/cyclinH/MAT1 at 0.1 uM after 40 mins relative to control; assay type: protein-complex assay; summary of the method: as §3
MDA-MB-231 [12] = assay: Cell cycle arrest in human MDA-MB-231 cells assessed as accumulation at G2/M phase treated at 5 uM for 24 hrs measured after drug washout following 48 hrs growth recovery using propidium iodide staining by flow cytometry; assay type: functional, cell-based
Summary of the method: (§4)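 Exponentially growing cells exposed 24 h, then held a further 48 h in compound-free medium. Cells trypsinized, pelleted, PBS-washed, permeabilized in 70% ethanol, stained 30 min in the dark at room temperature with PI plus RNase, and analysed by flow cytometry. Phase percentages given after subtracting untreated control. Mean of triplicate experiments.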

MDA-MB-231 [13] = assay: Cell cycle arrest in human MDA-MB-231 cells assessed as accumulation at G2/M phase treated at 10 uM for 24 hrs measured after drug washout following 48 hrs growth recovery using propidium iodide staining by flow cytometry; assay type: functional, cell-based; summary of the method: as §4
MDA-MB-231 [14] = assay: Induction of apoptosis in human MDA-MB-231 cells assessed as reduction of cdc2 phosphorylation at T161 catalytic site at 10 uM after 24 hrs by Western blot analysis; assay type: functional, cell-based
Summary of the method: (§5)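 MDA-MB-231 cells were treated with 10 µM compound for 1, 3, 6, 12 and 24 h and lysed. Equal protein was resolved by 10% SDS–PAGE and immunoblotted for phospho-cdc2 (T161, Y15), cdc2 and cyclin B, with actin as loading standard and ECL detection.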

MDA-MB-231 [15] = assay: Induction of apoptosis in human MDA-MB-231 cells assessed as reduction of cdc2 phosphorylation at Y15 regulatory site at 10 uM after 24 hrs by Western blot analysis; assay type: functional, cell-based; summary of the method: as §5
MCF7 [16] = assay: Antiproliferative activity against human MCF7 cells expressing estrogen receptor at 100 uM after 48 hrs by WST-1 assay; assay type: functional, cell-based
Summary of the method: (§6)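 Cells seeded at 3000/well in DMEM with 10% FBS and left 24 h, then given compound from DMSO stock diluted in medium at 100 µM. Survival read by WST-1 48 h after addition: 2–3 h incubation, absorbance at 450 nm with 630 nm reference; triplicate experiments.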

MCF7 [17] = assay: Antiproliferative activity against human MCF7 cells expressing estrogen receptor after 48 hrs by WST-1 assay; assay type: functional, cell-based; conditions: MCF7, 48 h; summary of the method: as §2
MDA-MB-231 [18] = assay: Antiproliferative activity against estrogen receptor-deficient human MDA-MB-231 cells at 100 uM after 48 hrs by WST-1 assay; assay type: functional, cell-based; summary of the method: as §6
[19] = molecular target: CDK3/cyclin E (Homo sapiens) (UniProt P24864+O96020+Q00526); assay: Inhibition of human CDK3/cyclin E at 0.1 uM after 40 mins relative to control; assay type: protein-complex assay; summary of the method: as §3
[20] = molecular target: T1, Cyclin-dependent kinase 5/CDK5 activator 1 (Homo sapiens) (UniProt Q00535+Q15078); conditions: at 0.1 µM
[21] = molecular target: T1, Cyclin-dependent kinase 5/CDK5 activator 1 (Homo sapiens); conditions: at 0.1 µM; remark: listed apart in the source
[22] = molecular target: Cyclin-dependent kinase 1/cyclin B1 (Homo sapiens) (UniProt P06493+P14635); conditions: at 0.1 µM
[23] = Antiproliferative activity against human CL 10.3 cells expressing p-glycoprotein after 72 hrs by WST-1 assay; assay type: functional, cell-based
Summary of the method: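 MCF-7 and its P-glycoprotein-overexpressing MDR subline CL 10.3 were grown in DMEM with 10% heat-inactivated FBS. Compounds in DMSO were serially diluted in medium and given to cells for 72 h. Read-out was WST-1 reduction (450 nm, 630 nm reference). IC50 interpolated from log concentration versus fraction surviving; mean (SEM) of triplicates. Ratio is CL 10.3 IC50 over MCF-7 IC50.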

MDA-MB-231 [24] = assay: Induction of apoptosis in human MDA-MB-231 cells assessed as decrease in Bcl2 protein level at 10 uM after 48 hrs by Western blotting; assay type: functional, cell-based
Summary of the method: (§7)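 MDA-MB-231 cells were treated with vehicle or 10 µM compound for 48 h (and 72 h). Lysates were cleared and protein measured by BCA. Equal protein was run on 10% SDS–PAGE and transferred to PVDF, blocked in 5% milk overnight, and probed 2 h with anti-Bcl-2, Bax or PARP. HRP secondary was applied for 1 h, with ECL detection.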

MDA-MB-231 [25] = assay: Induction of apoptosis in human MDA-MB-231 cells assessed as increase in Bax protein level at 10 uM after 48 hrs by Western blotting; assay type: functional, cell-based; summary of the method: as §7
MDA-MB-231 [26] = assay: Induction of apoptosis in human MDA-MB-231 cells assessed as decrease in caspase 3 protein level at 10 uM after 48 hrs by Western blotting; assay type: functional, cell-based
MDA-MB-231 [27] = assay: Induction of apoptosis in human MDA-MB-231 cells assessed as decrease in caspase 7 protein level at 10 uM after 48 hrs by Western blotting; assay type: functional, cell-based
MDA-MB-231 [28] = assay: Induction of apoptosis in human MDA-MB-231 cells assessed as induction of PARP cleavage at 10 uM after 48 hrs by Western blotting; assay type: functional, cell-based; summary of the method: as §7
MDA-MB-231 [29] = assay: Cell cycle arrest in human MDA-MB-231 cells assessed as accumulation at G2/M phase at 5 to 10 uM after 16 to 40 hrs using propidium iodide staining by flow cytometry; assay type: functional, cell-based
Summary of the method: (§8)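 Asynchronous cells were treated with 5 or 10 µM compound or DMSO for 24 h (also 16 and 40 h). They were trypsinized, washed in PBS and fixed/permeabilized in 70% ethanol. Staining was with RNase and propidium iodide for 30 min in the dark at room temperature, followed by flow cytometry. Phase percentages are given minus DMSO control; mean of triplicates.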

MDA-MB-231 [30] = assay: Induction of apoptosis in human MDA-MB-231 cells assessed as aberrant gross morphological changes at 10 uM after 48 hrs using propidium iodide staining by confocal microscopic analysis; assay type: functional, cell-based
MDA-MB-231 [31] = assay: Induction of apoptosis in human MDA-MB-231 cells assessed as decrease in cell number at 10 uM after 48 hrs using propidium iodide staining by confocal microscopic analysis; assay type: functional, cell-based
MDA-MB-231 [32] = assay: Cell cycle arrest in human MDA-MB-231 cells assessed as accumulation at G2/M phase at 5 to 10 uM after 24 hrs using propidium iodide staining by flow cytometry; assay type: functional, cell-based; summary of the method: as §8
MCF7 [33] = assay: Cell cycle arrest in human MCF7 cells assessed as accumulation at G2/M phase at 5 to 10 uM after 24 hrs using propidium iodide staining by flow cytometry; assay type: functional, cell-based; summary of the method: as §8
MDA-MB-231 [34] = assay: Cell cycle arrest in human MDA-MB-231 cells assessed as accumulation at sup G1 phase at 5 to 10 uM after 24 hrs using propidium iodide staining by flow cytometry; assay type: functional, cell-based; summary of the method: as §8
MCF7 [35] = assay: Cell cycle arrest in human MCF7 cells assessed as accumulation at sub G1 phase at 5 to 10 uM after 24 hrs using propidium iodide staining by flow cytometry; assay type: functional, cell-based; summary of the method: as §8
MCF7 [36] = assay: Cell cycle arrest in human MCF7 cells assessed as accumulation at G2/M phase at 5 to 10 uM after 16 to 40 hrs using propidium iodide staining by flow cytometry; assay type: functional, cell-based; summary of the method: as §8
MCF7 [37] = assay: Induction of apoptosis in human MCF7 cells assessed as aberrant gross morphological changes at 10 uM after 48 hrs using propidium iodide staining by confocal microscopic analysis; assay type: functional, cell-based
MCF7 [38] = assay: Induction of apoptosis in human MCF7 cells assessed as decrease in cell number at 10 uM after 48 hrs using propidium iodide staining by confocal microscopic analysis; assay type: functional, cell-based

T1 sequence (Q00535 whole entry): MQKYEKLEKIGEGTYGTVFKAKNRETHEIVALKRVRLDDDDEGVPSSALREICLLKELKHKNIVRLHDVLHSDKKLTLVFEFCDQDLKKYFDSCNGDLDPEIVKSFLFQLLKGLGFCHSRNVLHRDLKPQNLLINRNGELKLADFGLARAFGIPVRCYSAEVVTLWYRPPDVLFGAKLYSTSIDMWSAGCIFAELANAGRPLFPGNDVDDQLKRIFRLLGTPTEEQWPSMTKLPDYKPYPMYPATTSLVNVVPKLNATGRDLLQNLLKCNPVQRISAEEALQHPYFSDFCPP
T1 sequence (Q15078 99-307 partner limits assumed): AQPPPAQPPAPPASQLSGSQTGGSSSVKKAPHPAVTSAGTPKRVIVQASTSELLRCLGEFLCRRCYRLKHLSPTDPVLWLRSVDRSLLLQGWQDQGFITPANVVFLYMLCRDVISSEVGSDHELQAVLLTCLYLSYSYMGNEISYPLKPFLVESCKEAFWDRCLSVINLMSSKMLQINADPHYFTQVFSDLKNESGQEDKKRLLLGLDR
Chain of Cyclin-dependent kinase 1/cyclin B1 (Homo sapiens) (P06493 whole entry, looked up): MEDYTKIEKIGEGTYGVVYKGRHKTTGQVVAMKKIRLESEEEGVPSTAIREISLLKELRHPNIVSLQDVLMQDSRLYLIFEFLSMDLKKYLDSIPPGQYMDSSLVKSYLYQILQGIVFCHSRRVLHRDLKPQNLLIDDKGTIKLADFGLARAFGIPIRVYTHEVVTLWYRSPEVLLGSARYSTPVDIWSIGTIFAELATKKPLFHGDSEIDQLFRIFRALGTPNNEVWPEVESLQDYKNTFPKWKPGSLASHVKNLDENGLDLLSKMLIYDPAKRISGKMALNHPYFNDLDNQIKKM
Chain of Cyclin-dependent kinase 1/cyclin B1 (Homo sapiens) (P14635 whole entry, looked up): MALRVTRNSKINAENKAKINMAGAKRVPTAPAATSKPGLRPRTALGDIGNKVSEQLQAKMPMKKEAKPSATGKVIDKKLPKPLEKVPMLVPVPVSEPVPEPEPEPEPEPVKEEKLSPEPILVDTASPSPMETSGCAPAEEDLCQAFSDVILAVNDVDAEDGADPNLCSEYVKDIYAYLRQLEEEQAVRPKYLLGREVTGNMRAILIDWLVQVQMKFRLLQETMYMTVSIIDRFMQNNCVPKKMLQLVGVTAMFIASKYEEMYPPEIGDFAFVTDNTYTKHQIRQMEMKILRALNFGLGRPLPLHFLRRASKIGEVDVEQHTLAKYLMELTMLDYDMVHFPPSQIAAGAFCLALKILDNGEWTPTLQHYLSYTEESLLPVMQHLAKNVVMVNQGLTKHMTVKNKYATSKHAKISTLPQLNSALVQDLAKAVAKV
Chain of CDK3/cyclin E (Homo sapiens) (O96020 whole entry, looked up): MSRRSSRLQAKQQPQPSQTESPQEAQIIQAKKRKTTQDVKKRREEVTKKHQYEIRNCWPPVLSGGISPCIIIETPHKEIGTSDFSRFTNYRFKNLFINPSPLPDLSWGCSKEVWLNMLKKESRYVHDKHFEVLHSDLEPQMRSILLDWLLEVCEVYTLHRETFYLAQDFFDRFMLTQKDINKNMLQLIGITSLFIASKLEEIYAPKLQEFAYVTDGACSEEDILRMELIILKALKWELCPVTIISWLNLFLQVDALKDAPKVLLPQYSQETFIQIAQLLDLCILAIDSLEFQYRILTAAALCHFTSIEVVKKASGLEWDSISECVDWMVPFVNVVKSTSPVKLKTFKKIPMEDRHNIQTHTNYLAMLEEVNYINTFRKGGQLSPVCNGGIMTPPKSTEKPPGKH
Chain of CDK3/cyclin E (Homo sapiens) (P24864 whole entry, looked up): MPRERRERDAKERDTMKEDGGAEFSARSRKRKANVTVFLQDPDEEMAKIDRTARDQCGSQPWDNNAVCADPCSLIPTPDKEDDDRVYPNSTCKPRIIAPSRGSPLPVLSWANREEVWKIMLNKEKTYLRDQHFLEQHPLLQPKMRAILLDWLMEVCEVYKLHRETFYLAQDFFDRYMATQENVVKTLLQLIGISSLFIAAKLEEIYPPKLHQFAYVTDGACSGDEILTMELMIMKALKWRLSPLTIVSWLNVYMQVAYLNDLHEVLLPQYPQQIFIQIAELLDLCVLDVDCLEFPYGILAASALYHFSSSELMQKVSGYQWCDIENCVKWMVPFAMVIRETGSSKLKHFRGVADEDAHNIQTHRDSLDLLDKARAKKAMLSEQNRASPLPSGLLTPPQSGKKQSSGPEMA
Chain of CDK3/cyclin E (Homo sapiens) (Q00526 whole entry, looked up): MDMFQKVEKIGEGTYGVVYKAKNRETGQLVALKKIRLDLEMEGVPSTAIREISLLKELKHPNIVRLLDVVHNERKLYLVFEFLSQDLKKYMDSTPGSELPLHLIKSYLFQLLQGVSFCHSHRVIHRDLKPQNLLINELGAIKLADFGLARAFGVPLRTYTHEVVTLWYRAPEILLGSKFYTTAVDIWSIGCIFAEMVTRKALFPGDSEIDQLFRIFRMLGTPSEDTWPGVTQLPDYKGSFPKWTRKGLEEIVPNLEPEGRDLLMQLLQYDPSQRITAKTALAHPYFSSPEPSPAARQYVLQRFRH

CC[C@H](CO)Nc1nc(NCc2ccccc2)c2ncn(C(C)C)c2n1 [SELICICLIB]
Activity (MDA-MB-231 [1]): inactive | Activity (MDA-MB-231 [2]): inactive | Activity (MDA-MB-231 [3]): inactive | Activity (MDA-MB-231 [4]): inactive | viability at 10 µM (MCF7 [5]): 73.1% | Activity (MCF7 [6]): 7.13% | Activity (MCF7 [7]): 13.2% | Activity (MCF7 [8]): 6.56% | pIC50 (MDA-MB-231 [9]): 4.26 | inhibition [10]: 19% | inhibition [11]: 26% | Activity (MDA-MB-231 [12]): inactive | Activity (MDA-MB-231 [13]): inactive

CC(C)[C@H](CO)Nc1nc(Nc2ccc(C(=O)O)c(Cl)c2)c2ncn(C(C)C)c2n1 [PURVALANOL B]
Activity (MDA-MB-231 [14]): inactive | Activity (MDA-MB-231 [15]): inactive | Activity (MCF7 [16]): inactive | pIC50 (MCF7 [17]): < 4.00 | Activity (MDA-MB-231 [18]): inactive | pIC50 (MDA-MB-231 [9]): < 4.00 | inhibition [10]: 22% | inhibition [11]: 66% | inhibition [19]: 89% | inhibition [20]: 97% | inhibition [21]: 97% | inhibition [22]: 78%

CC(=O)O[C@H]1C(=O)[C@@]2(C)[C@H]([C@H](OC(=O)c3ccccc3)[C@]3(O)C[C@H](OC(=O)[C@H](O)[C@@H](NC(=O)c4ccccc4)c4ccccc4)C(C)=C1C3(C)C)[C@]1(OC(C)=O)CO[C@@H]1C[C@@H]2O [PACLITAXEL]
pIC50 [23]: < 4.30

CC[C@H](CO)Nc1nc(Nc2ccc(C(=O)NCCNS(=O)(=O)c3cccc4c(N(C)C)cccc34)c(Cl)c2)c2ncn(C(C)C)c2n1
Activity (MDA-MB-231 [24]): Active | Activity (MDA-MB-231 [25]): Active | Activity (MDA-MB-231 [26]): Active | Activity (MDA-MB-231 [27]): Active | Activity (MDA-MB-231 [28]): Active | viability at 10 µM (MCF7 [5]): 52.3% | Activity (MCF7 [6]): 8.87% | Activity (MCF7 [7]): 16.74% | Activity (MCF7 [8]): 22.14% | Activity (MDA-MB-231 [29]): Active | Activity (MDA-MB-231 [30]): Active | Activity (MDA-MB-231 [31]): Active | pIC50 (MCF7 [17]): 4.72 | pIC50 (MDA-MB-231 [9]): 5.31 | inhibition [10]: 44% | inhibition [11]: 57% | inhibition [19]: 40% | Activity (MDA-MB-231 [32]): Active | Activity (MCF7 [33]): Active | Activity (MDA-MB-231 [34]): Active | Activity (MCF7 [35]): Active | Activity (MCF7 [36]): Active | Activity (MCF7 [37]): Active | Activity (MCF7 [38]): Active | inhibition [20]: 67% | inhibition [21]: 76% | inhibition [22]: 16%

CN(C)c1cccc2c(S(=O)(=O)NCCN)cccc12 [DANSYL ETHYLENEDIAMINE]
pIC50 (MCF7 [17]): < 4.00 | pIC50 (MDA-MB-231 [9]): < 4.00
